A selection: hits, their analogues and other compounds. The true share with any hit is near 1.3%.
HTRA1 inh: HTRA1 (human) protease inhibition; recombinant HTRA1, FP-rhodamine activity-based probe, fluorescence polarization; inhibition, % at 5.96 µM; 340,000 compounds, 0.5% hits; AID 504803; Q92743; in the data active = inhibition above about 36%;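 note: 0% = enzyme with DMSO and 100% = wells lacking enzyme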
ABHD4 inh: inhibitors of mouse ABHD4 | inhibition, % at 8.92 µM | purified mABHD4, FP-Rh probe fluorescence polarization | 370,000 compounds, 0.54% hits;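 active = inhibition exceeding the mean over every tested compound plus 3 SD, cut at about 30% in these data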;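 note: 0% = plate median of compound wells and 100% = S159A mutant with DMSO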
Target sequence (Q8VD66 whole entry, looked up): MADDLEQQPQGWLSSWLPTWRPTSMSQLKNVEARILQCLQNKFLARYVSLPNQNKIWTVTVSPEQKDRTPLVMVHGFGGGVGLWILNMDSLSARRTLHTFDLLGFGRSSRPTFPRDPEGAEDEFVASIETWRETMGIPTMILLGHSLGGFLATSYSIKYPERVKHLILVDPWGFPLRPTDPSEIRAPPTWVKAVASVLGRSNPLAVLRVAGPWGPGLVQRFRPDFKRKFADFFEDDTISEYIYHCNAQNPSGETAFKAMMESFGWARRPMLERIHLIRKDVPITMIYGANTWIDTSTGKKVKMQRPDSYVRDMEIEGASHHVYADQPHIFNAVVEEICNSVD
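Test system: mouse ABHD4 enzyme, wild type. Reagent: FP-Rh fluorescent activity-based probe, added after compound pre-incubation. Timing: pre-incubation 45 min, probe exposure 60 min, at 25 °C. Technique: FP readout, ex 525 nm / em 598 nm. Benchmarks: high control S159A mutant with DMSO, low control median of compound wells.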
Tn6 DDE FP: disrupts Tn6 cyclic peptide binding to fibrin D-Dimer-E complex. P02675. Fibrin DD(E) TRITC-Tn6 fluorescence polarization displacement. inhibition, % at 8.3 µM. 370,000 compounds, 0.21% hits;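 active = inhibition above a per-campaign cutoff: mean of compounds within control limits plus 3 SD, cut at about 15% in these data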;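 note: 0% = median of all compound wells on the plate and 100% = blocking peptide control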
DDE Tn7 FP inh: disrupts Tn7 cyclic peptide binding to fibrin D-Dimer-E complex; P02675; FP displacement of FITC-Tn7 peptide from fibrin DD(E); 0% = median of compound wells per plate; inhibition, % at 8.3 µM; 370,000 compounds, 0.13% hits; AID 720508;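 active = inhibition above the mean of compounds falling within the control limits plus 3 SD of them, cut at about 14% in these data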;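 note: 0% = plate median of compound wells and 100% = 10 µM Aha-Tn7 peptide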
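Test system – human fibrin DD(E) · Times – 10 min preincubation, 3 h with tracer, room temperature · Detection – fluorescence polarization of the labelled Tn7 tracer · Measure – percent inhibition normalized to high-control wells · Benchmarks – high control wells with 10 µM unlabelled Aha-Tn7 peptide (full inhibition) · Repeats – singlicate testing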
TCR-CD3 inh: blocks the human TCR-CD3 interaction; TAMRA-labeled TCR probe fluorescence, biochemical; inhibition, % at 9.4 µM; 360,000 compounds, 0.37% hits;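 note: recombinant mutant TCR 2C K166C tagged with TAMRA read by polarization; 0% = receptor in buffer alone and 100% = receptor with positive control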
HTRA1 inh conf: confirmation of human HTRA1 inhibitors. 1,600 compounds, 66% hits. recombinant HTRA1, FP-rhodamine activity-based probe, fluorescence polarization. AID 540248. shares compounds with HTRA1 inh. inhibition, % at 5.96 µM;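 active = mean inhibition over three repeats above a set limit taken from the earlier primary screen, cut at about 37% in these data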;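 note: 0% = HTRA1 with DMSO and 100% = wells lacking HTRA1; inhibitors block probe binding so polarization drops and inhibition rises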
BSA probe FL: counter-screen for TCR-CD3 interaction inhibitors: BSA probe. TAMRA-labeled BSA probe fluorescence counterscreen. shares compounds with TCR-CD3 inh. inhibition, % at 9.4 µM. AID 652035. 1,200 compounds, 10% hits; in the data active = inhibition above about 23%;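 note: 0% = buffer low control and 100% = reference high control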
TCR-CD3 conf: TCR-CD3 interaction inhibition, confirmation | shares compounds with TCR-CD3 inh | TAMRA-labeled TCR probe fluorescence binding assay | inhibition, % at 9.4 µM | 1,200 compounds, 48% hits | AID 652036
* hit, by the source's call; . = no result shown; + = active, no number. Cut-off read from the data, not from the text of the source, unless noted: active = inhibition above about 19%; inactive = the rest.

SMILES	HTRA1 inh	ABHD4 inh	Tn6 DDE FP	DDE Tn7 FP inh	TCR-CD3 inh	HTRA1 inh conf	BSA probe FL	TCR-CD3 conf
O=C(OCc1cc(=O)c(OC(=O)c2ccccc2)co1)c1ccccc1	-0.5	1.6	4.1	-2.9	5.3	.	.	.
CC[C@H](C)/C=C(C)/C=C/c1cc2c(cn1)C(=O)[C@@](C)(OC(C)=O)C(O)=C2Cl	.	10.0	0.2	-2.4	1.2	.	.	.
O=C(NC(=S)NNC(=O)c1ccccc1O)c1ccco1	39.4*	23.9	-0.6	-8.6	24.7*	66.9*	-9.1	18.6
O=C1C=CC2=C3c4cc(O)c(O)cc4CC3(O)COC2=C1O (stereo unspecified)	44.7*	25.5	-3.9	10.3	88.3*	43.6*	12.3	93.0*
CCC(=O)Nc1ccc2nc3c(=O)[nH]c(=S)[nH]c3nc2c1	16.1	7.2	-3.0	-5.2	29.0*	.	-3.3	27.6*
C[n+]1ccccc1/C=C/c1ccccc1Cl	-6.8	8.6	0.1	-7.3	-2.9	.	.	.
Cc1ccc(C(=O)N/N=C/c2cccc(OC(=O)/C=C/c3ccco3)c2)cn1	.	-5.3	1.3	-0.8	4.5	.	.	.
O=C(CCN1C(=O)/C(=C/c2ccccc2Cl)SC1=S)NNC(=O)c1ccccc1O	55.0*	-2.3	0.4	-10.0	43.1*	70.2*	2.5	34.4*
O=C(CSc1nc2ccccc2c(=O)[nH]1)c1ccc(O)c(O)c1	43.1*	33.8*	-0.3	-4.3	32.4*	43.4*	-19.2	33.7*
COc1cccc(/C=N/Nc2nc(Nc3ccccc3)nc(-n3nc(C)cc3C)n2)c1O	8.8	-39.7	-32.4	7.9	-4.2	.	.	.
CC1(C(=O)NCc2ccccc2)CN(S(C)(=O)=O)CC(=O)N1Cc1ccco1 (stereo unspecified)	.	1.1	-2.3	3.7	6.0	.	.	.
Cc1cc(SCC(=O)c2ccc(O)c(O)c2)n2nc(C)c(-c3ccccc3)c2n1	55.5*	24.3	-15.9	-5.7	24.7*	64.7*	-2.1	48.3*
O=C(NC(=S)NNC(=O)c1ccccc1O)c1cccnc1	48.9*	11.9	-1.1	3.4	29.2*	62.8*	-2.3	30.9*
Cc1ccc(C2(C)NC(=O)N(CC(=O)Nc3ccc(N4CCOCC4)cc3N3CCOCC3)C2=O)cc1 (stereo unspecified)	-1.1	-3.3	1.8	-1.9	4.1	.	.	.
O=C(NNC(=O)c1cc2ccccc2cc1O)NC1CCCCC1	28.4	13.1	-2.5	-8.3	21.9*	.	-10.5	18.1
O=C(NNC(=S)Nc1ccccc1)Nc1ccccc1	3.3	3.7	-8.8	0.1	-5.0	.	.	.
C/C(CC(=O)Nc1cc(C)ccn1)=N\NC(=O)c1cccc(C)c1	-0.7	0.1	-6.4	3.3	-5.6	.	.	.
O=C(CSc1nc2ccccc2n1CCc1ccccc1)c1ccc(O)c(O)c1	69.6*	24.3	-2.2	-0.6	23.4*	66.3*	-10.2	32.2*
COc1ccc2nc(C)cc(SCC(=O)N/N=C/c3ccc(O)c(O)c3)c2c1	38.0*	18.0	1.1	7.0	40.1*	59.4*	-14.7	70.6*
COc1ccc(C2C3=C(CC(C)(C)CC3=O)Oc3ncn(Cc4ccccc4)c(=N)c32)cc1 (stereo unspecified)	-5.9	5.0	-13.1	2.2	0.7	.	.	.
Nc1c(N(Cc2ccccc2)C(=O)COc2ccc(F)cc2Cl)c(=O)[nH]c(=O)n1Cc1ccccc1	12.2	-6.3	-2.9	-3.9	21.2*	.	-9.3	20.9*
COc1ccc(C)cc1N	.	-4.0	0.7	0.1	-3.8	.	.	.
CC(=O)O[C@@H]1CCC[C@@]2(C(=O)Nc3ccccc32)[C@H]1NC(=O)C(C)C	.	0.3	-1.2	2.3	.	.	.	.
Cn1c(SCC(=O)N/N=C/c2cc([N+](=O)[O-])ccc2O)nnc1-c1ccccc1	7.7	5.3	2.8	0.7	20.7*	.	-4.4	14.4
CN(C)c1ccc(Cc2cc3c(O)ccc(O)c3cc(Cc3ccc(N(C)C)cc3)c2=O)cc1	83.7*	83.5*	-0.6	-3.4	42.6*	72.0*	16.8	37.9*
Cc1ccc(C(=O)NNC(=O)c2cc3ccccc3cc2O)cc1	19.4	15.9	-4.5	-4.6	24.1*	.	0.8	25.1*

From PubChem
